Laboratory results: ChEMBL document CHEMBL1811838, “Antimalarial activity of natural and synthetic prodiginines” (J Med Chem, 2011)

Tests used:
Plasmodium falciparum [1] = experiment: Antimalarial activity multidrug-resistant Plasmodium falciparum Dd2 after 72 hrs by SYBR Green I based fluorescence assay; type: functional, organism-based; details: Dd2, 72 h
How it was run: (§1)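 P. falciparum (D6 pansensitive; Dd2 MDR) cultured under standard conditions and grown 72 h with varying compound concentrations, chloroquine positive control or no drug, each condition in quadruplicate. Growth measured by SYBR Green I fluorescence with minor modifications; IC50 = concentration inhibiting growth by 50%.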

Plasmodium falciparum [2] = experiment: Antimalarial activity Plasmodium falciparum D6 after 72 hrs by SYBR Green I based fluorescence assay; type: functional, organism-based; details: D6, 72 h; how it was run: as §1
[3] = Toxicity in C57BL/6J mouse splenic lymphocytes after 72 hrs by Alamar blue Assay; type: cell-based; details: splenic lymphocyte
How it was run: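 Splenic lymphocytes from C57BL/6J mice washed, then stimulated with 1 μg/mL concanavalin A in RPMI/10% FBS with 50 μM β-mercaptoethanol. Seeded at 2 × 10^5 cells/well with serially diluted compound for 72 h at 37 °C, 5% CO2. Resazurin added (final 10 μM) for another 24 h; fluorescence read at ex 560/em 590 nm.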

Row | Structure (SMILES) | IC50 (Plasmodium falciparum [1]) | IC50 (Plasmodium falciparum [2]) | IC50 [3]
1 | CCCCCCCCc1cc(Cc2ccc(F)cc2)c(/C=C2\N=C(c3ccc[nH]3)C=C2OC)[nH]1 | 1.2 nM | 1.3 nM | < 125 nM
2 | CCCCCCCc1cc(CCCCCC)c(/C=C2\N=C(c3ccc[nH]3)C=C2OC)[nH]1 | 1.2 nM | 2.1 nM | < 125 nM
3 | CCCCCCCCCCc1cc[nH]c1/C=C1\N=C(c2ccc[nH]2)C=C1OC | 10 nM | 8 nM | < 125 nM
4 | COC1=CC(c2ccc[nH]2)=N/C1=C\c1[nH]c(Cc2ccccc2Cl)cc1Cc1ccccc1Cl | 4.9 nM | 3.6 nM | < 125 nM
5 | COC1=CC(c2ccc[nH]2)=N/C1=C\c1[nH]ccc1Cc1ccccc1 | 86 nM |  | < 125 nM
6 | COC1=CC(c2cccs2)=N/C1=C\c1[nH]c(C)cc1C | > 25000 nM | > 25000 nM | 3530 nM
7 | CCCCCCc1cc(Cc2ccc(F)cc2)c(/C=C2\N=C(c3ccc[nH]3)C=C2OC)[nH]1 | 0.9 nM |  | 1460 nM
8 | COC1=CC(c2ccc[nH]2)=N/C1=C\c1[nH]c(Cc2cccc(F)c2)cc1Cc1cccc(F)c1 | 6.7 nM | 5.1 nM | < 125 nM
9 | CCCCCCc1cc(Cc2ccc(Br)cc2)c(/C=C2\N=C(c3ccc[nH]3)C=C2OC)[nH]1 | 2.8 nM |  | < 125 nM
10 | COC1=CC(c2ccc[nH]2)=N/C1=C\c1[nH]ccc1Cc1ccc2ccccc2c1 |  | 56 nM | 
11 | COC1=CC(c2ccccc2)=N/C1=C\c1[nH]c(C)cc1C | 13600 nM | 19400 nM | 7950 nM
12 | CCCCCCCCCCCC1=N/C(=C\c2[nH]c(-c3cc4ccccc4[nH]3)cc2OC)C=C1 | 6150 nM | 4060 nM | 3410 nM
13 | CCCCCCCCc1cc[nH]c1/C=C1\N=C(c2ccc[nH]2)C=C1OC | 1.8 nM | 4.6 nM | < 125 nM
14 | COC(=O)CCCc1cc[nH]c1/C=C1\N=C(c2ccc[nH]2)C=C1OC |  | 4500 nM | 
15 | CCCCC1CCCCCCc2cc1c(/C=C1\N=C(c3ccc[nH]3)C=C1OC)[nH]2 (stereo not drawn) [STREPTORUBIN B] |  | 7.8 nM | 
16 | COC1=CC(c2ccco2)=N/C1=C\c1[nH]c(C)cc1C | > 25000 nM | > 25000 nM | 3890 nM
17 | COC1=CC(c2ccc[nH]2)=N/C1=C\c1[nH]ccc1Cc1ccc(OC)cc1 | 156 nM | 170 nM | < 125 nM
18 | CCc1cc(Cc2ccc(Cl)cc2)c(/C=C2\N=C(c3ccc[nH]3)C=C2OC)[nH]1 | 6.2 nM |  | < 125 nM
19 | CCCCc1ccc(/C=C2\N=C(c3ccc[nH]3)C=C2OC)[nH]1 | 1590 nM | 1780 nM | < 125 nM
20 | CCCCCCCCCCCc1ccc(/C=C2\N=C(c3ccco3)C=C2OC)[nH]1 | 3810 nM | 2920 nM | 980 nM
21 | COC1=CC(c2cc3ccccc3[nH]2)=N/C1=C\c1[nH]c(C)cc1C [OBATOCLAX] | 4950 nM | 4250 nM | < 125 nM
22 | CCCCCCCCCCCCCCCCc1cc[nH]c1/C=C1\N=C(c2ccc[nH]2)C=C1OC | > 25000 nM | > 25000 nM | 3630 nM
23 | COC1=CC(c2ccc[nH]2)=N/C1=C\c1[nH]c(Cc2ccc(F)cc2)cc1Cc1ccc(Cl)cc1 | 6.1 nM |  | < 125 nM
24 | CCCCCCCCCCCCCCCCc1ccc(/C=C2\N=C(c3ccc[nH]3)C=C2OC)[nH]1 | 400 nM | 300 nM | < 125 nM
25 | COC1=CC(c2ccc[nH]2)=N/C1=C\c1ccc(CCCCCCCCCCCN)[nH]1 |  | 1700 nM | 
26 | COC1=CC(c2ccc[nH]2)=N/C1=C\c1[nH]ccc1Cc1ccc(Br)cc1 | 108 nM | 90 nM | < 125 nM
27 | COC1=CC(c2ccc[nH]2)=N/C1=C\c1[nH]c(CCC2CCCCC2)cc1CCC1CCCCC1 | 3.5 nM | 5.3 nM | < 125 nM

Row | Structure (SMILES) | IC50 (Plasmodium falciparum [1]) | IC50 (Plasmodium falciparum [2]) | IC50 [3]
28 | COC1=CC(c2ccc[nH]2)=N/C1=C\c1[nH]c(Cc2ccc(Cl)cc2Cl)cc1Cc1ccc(Cl)cc1Cl | 11 nM | 12.6 nM | < 125 nM
29 | COC1=CC(c2ccc[nH]2)=N/C1=C\c1[nH]c(Cc2ccc(Br)cc2)cc1Cc1ccc(F)cc1 | 5.1 nM | 5.7 nM | < 125 nM
30 | CCCCCCCCCCCC1=N/C(=C\c2[nH]c(-c3ccccc3)cc2OC)C=C1 | 15800 nM | 10500 nM | 3580 nM
31 | COC1=CC(c2ccc[nH]2)=N/C1=C\c1[nH]ccc1CC(C)C | 230 nM | 460 nM | < 125 nM
32 | CCCCCCCc1cc(Cc2ccc(Cl)cc2)c(/C=C2\N=C(c3ccc[nH]3)C=C2OC)[nH]1 | 2.2 nM | 2.8 nM | < 125 nM
33 | COC1=CC(c2ccc[nH]2)=N/C1=C\c1[nH]c(Cc2ccc(Br)cc2)cc1Cc1ccc(Br)cc1 | 11 nM | 14 nM | < 125 nM
34 | CCCCCCCCc1cc(CCCCCCC)[nH]c1/C=C1\N=C(c2ccc[nH]2)C=C1OC | 2.9 nM | 6.2 nM | 3910 nM
35 | COC1=CC(c2ccc[nH]2)=N/C1=C\c1[nH]c(Cc2ccc(Cl)cc2)cc1CCC1CCCCC1 | 2.9 nM | 3.9 nM | 1010 nM
36 | COC1=CC(c2ccc[nH]2)=N/C1=C\c1[nH]c(C)cc1C | 8130 nM | 8900 nM | < 125 nM
37 | CCCCCCCCc1cc(Cc2ccc(Br)cc2)c(/C=C2\N=C(c3ccc[nH]3)C=C2OC)[nH]1 | 2.9 nM | 4 nM | < 125 nM
38 | CCCCCCc1cc[nH]c1/C=C1\N=C(c2ccc[nH]2)C=C1OC | 7 nM | 28 nM | < 125 nM
39 | CCCCCCCCCCCc1ccc(/C=C2\N=C(c3cccs3)C=C2OC)[nH]1 | 7770 nM | 5940 nM | 2120 nM
40 | COC1=CC(c2ccc[nH]2)=N/C1=C\c1[nH]c(Cc2c(F)cccc2F)cc1Cc1c(F)cccc1F | 18.3 nM | 14.7 nM | < 125 nM
41 | CCN(CC)CCCC(C)Nc1ccnc2cc(Cl)ccc12 (stereo not drawn) [CHLOROQUINE] |  |  | 16000 nM
42 | COC1=CC(c2ccc[nH]2)=N/C1=C\c1[nH]c(Cc2ccc(Br)cc2)cc1Cc1ccc(Cl)cc1 | 7.7 nM | 8.3 nM | < 125 nM
43 | CCCCCC1=C/C(=C/c2[nH]c(-c3ccc[nH]3)cc2OC)N=C1C [PRODIGIOSIN] |  | 8 nM | 
44 | CCCCCCc1cc(CCCCCC)c(/C=C2\N=C(c3ccc[nH]3)C=C2OC)[nH]1 | 1.1 nM | 1.7 nM | < 125 nM
45 | CCCCCCc1ccc(/C=C2\N=C(c3ccc[nH]3)C=C2OC)[nH]1 | 450 nM | 375 nM | < 125 nM
46 | CCCCCCCCCCCC1=N/C(=C\c2[nH]c(-c3ccc[nH]3)cc2OC)C=C1 [UNDECYLPRODIGININE] |  | 7.7 nM | 
47 | COC1=CC(c2ccc[nH]2)=N/C1=C\c1[nH]c(Cc2ccc(F)cc2)cc1Cc1ccc(F)cc1 | 5.7 nM | 5.6 nM | < 125 nM
48 | CCCCCCc1cc(CCC)c(/C=C2\N=C(c3ccc[nH]3)C=C2OC)[nH]1 | 4 nM | 4.5 nM | < 125 nM
49 | CCCCCCCCc1cc(CCCCCC)[nH]c1/C=C1\N=C(c2ccc[nH]2)C=C1OC | 2 nM | 4.9 nM | < 125 nM
50 | CCCc1ccc(/C=C2\N=C(c3ccc[nH]3)C=C2OC)[nH]1 |  | 2300 nM | 
51 | CCCCCCCCc1cc(CCCCCCCC)c(/C=C2\N=C(c3ccc[nH]3)C=C2OC)[nH]1 | 129 nM | 92 nM | 31200 nM
52 | CCCCCCCCc1ccc(/C=C2\N=C(c3ccc[nH]3)C=C2OC)[nH]1 | 130 nM | 80 nM | < 125 nM
53 | CCCCc1cc[nH]c1/C=C1\N=C(c2ccc[nH]2)C=C1OC | 18 nM | 80 nM | < 125 nM
